Ki data for 20 compounds are collected here from ChEMBL document CHEMBL1156933, “Studies of benzothiophene template as potent factor IXa (FIXa) inhibitors in thrombosis” (J Med Chem, 2010).

One test concerns the target Coagulation factor IX (Homo sapiens, UniProt P00740). Briefly: Inhibition of human recombinant factor 9a by amidolytic assay.
The target in a further test is Coagulation factor X (Homo sapiens, UniProt P00742). Nature of the test: Inhibition of factor 10 by amidolytic assay. In short, it runs like this: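 Done by a previously published literature method. IC50 values are the mean of at least three experiments, with variation among results under 10%.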
Chain of Coagulation factor X (P00742 41-179 limits assumed): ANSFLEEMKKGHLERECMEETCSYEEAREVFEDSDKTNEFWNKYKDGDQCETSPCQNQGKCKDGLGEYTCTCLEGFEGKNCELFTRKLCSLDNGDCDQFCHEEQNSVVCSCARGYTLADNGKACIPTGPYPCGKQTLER
Chain of Coagulation factor X (P00742 235-488 limits assumed): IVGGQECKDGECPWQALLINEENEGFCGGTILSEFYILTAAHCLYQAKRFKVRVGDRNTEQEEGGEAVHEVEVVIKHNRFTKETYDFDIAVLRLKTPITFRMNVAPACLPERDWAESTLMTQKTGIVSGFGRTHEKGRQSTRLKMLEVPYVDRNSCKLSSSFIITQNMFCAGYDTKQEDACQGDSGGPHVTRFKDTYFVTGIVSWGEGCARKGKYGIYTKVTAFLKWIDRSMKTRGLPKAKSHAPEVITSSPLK

Chain of Coagulation factor IX (P00740 47-191 limits assumed): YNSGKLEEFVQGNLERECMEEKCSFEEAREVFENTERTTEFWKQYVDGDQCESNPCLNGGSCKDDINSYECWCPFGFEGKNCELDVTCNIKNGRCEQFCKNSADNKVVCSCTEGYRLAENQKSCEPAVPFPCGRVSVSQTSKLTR
Chain of Coagulation factor IX (P00740 227-461 limits assumed): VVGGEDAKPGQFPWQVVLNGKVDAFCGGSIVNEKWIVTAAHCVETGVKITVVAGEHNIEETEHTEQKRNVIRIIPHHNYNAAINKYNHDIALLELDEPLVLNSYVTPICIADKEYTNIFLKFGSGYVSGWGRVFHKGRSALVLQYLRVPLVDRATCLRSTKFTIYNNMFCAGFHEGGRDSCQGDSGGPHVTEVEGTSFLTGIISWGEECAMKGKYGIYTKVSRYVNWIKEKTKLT

As to `N=C(N)c1cc2ccc(OCc3ccccc3Cl)cc2s1`, at Coagulation factor IX, the Ki was 7.2 µM.
In the case of `CCOC(=O)COc1ccc2cc(C(=N)N)sc2c1`, the Ki was found to be 3.8 µM at Coagulation factor IX and 0.6 µM at Coagulation factor X.
On to `N=C(N)c1cc2cc(-c3ccccc3)ccc2s1`, for which, at Coagulation factor IX, the Ki came out at 8 µM.
As for `N=C(N)c1cc2c(OCc3nc4ccccc4s3)cccc2s1`, the Ki on Coagulation factor IX was 0.8 µM; at Coagulation factor X it was 2.6 µM.
As to `COc1ccccc1COc1ccc2cc(C(=N)N)sc2c1`, the Ki on Coagulation factor IX was 26.9 µM.
The same measure, in the same setting: under `COC(=O)c1ccc(COc2ccc3cc(C(=N)N)sc3c2)cc1` stands 11.3 µM.
As to `Cc1ccc(COc2ccc3cc(C(=N)N)sc3c2)cc1`, the Ki was found to be 0.9 µM on Coagulation factor IX and 7.9 µM on Coagulation factor X.
On the same counts, the results for `N=C(N)c1cc2ccc(OCc3cccnc3)cc2s1` are 1.05 µM and 3.35 µM.
With `N=C(N)c1cc2ccc(OCc3ccc(F)c(F)c3)cc2s1`, the Ki on Coagulation factor IX stood at 0.45 µM; at Coagulation factor X, 5.7 µM.
Turning to `CCOC(=O)COc1cccc2sc(C(=N)N)cc12`, the Ki at Coagulation factor IX came out at 11.9 µM.
For the compound `N=C(N)c1cc2ccc(OCc3ccc(Cl)cc3)cc2s1`, the Ki on Coagulation factor IX is 0.45 µM; at Coagulation factor X, 2.9 µM.
Consider `N=C(N)c1cc2ccc(OCCc3ccccc3)cc2s1`, for which, at Coagulation factor IX, the Ki came to 21.6 µM.
Consider `COC(=O)CC(Oc1ccc2cc(C(=N)N)sc2c1)c1ccc(Cl)cc1` (stereo unspecified), for which the figures for the inhibition constant (Ki) on Coagulation factor IX and at Coagulation factor X were 0.028 µM and 0.033 µM, respectively.
Take `COc1ccc(-c2ccc3cc(C(=N)N)sc3c2)cc1OC`: on Coagulation factor IX, the Ki is 24.2 µM.
Take `N=C(N)c1cc2c(OCc3ccccc3)cccc2s1`: the Ki at Coagulation factor IX stood at 1.5 µM; on Coagulation factor X, 6 µM.
As to `N=C(N)c1cc2c(I)cccc2s1`, the Ki on Coagulation factor IX was 0.95 µM; at Coagulation factor X, 22 µM.
Turning to `CC(Oc1ccc2cc(C(=N)N)sc2c1)c1ccc(F)cc1` (stereo unspecified), on Coagulation factor IX, the Ki was 11.3 µM.
The same measure, in the same setting: under `N=C(N)c1cc2c(-c3ccccc3)cccc2s1` stands 1.6 µM.
As to `N=C(N)c1cc2ccc(OCc3cccs3)cc2s1`, the Ki on Coagulation factor IX turned out to be 0.35 µM; on Coagulation factor X it was 1.15 µM.
In the case of `COc1ccc(-c2ccc3sc(C(=N)N)cc3c2)cc1OC`, the Ki amounted to 5.9 µM on Coagulation factor IX and 11.9 µM at Coagulation factor X.
